# According to ChEMBL document CHEMBL5724801, “EUbOPEN Chemogenomics Library - Multiplex” (2024):
# “And” between values parts separate entries of the source, which are not always exact repeats. Equal values may be shown once.
# System: Fibroblast
# Assay: Multiplex assay against human fibroblast
# Type: toxicity, cell-based
# Method in brief: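 Per cents of healthy-nucleus cells form the tubulin, mitochondrial-mass and membrane-permeability phenotype values. Live cells were stained at seeding with Hoechst33342, BioTracker Green Microtubule Cytoskeleton Dye, MitoTracker Red and Annexin V Alexa Fluor 680. After compound addition they were imaged on a CQ1 microscope at 37°C and 5% CO2, and CellPathfinder machine-learning gating split them into Hoechst high-intensity objects or normal cells, normal cells into healthy, pyknosed or fragmented nuclei, and pyknosed cells into mitotic or apoptotic.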
# [1] = 12 h, 1 µM, compound concentration 1 uM
# [2] = 12 h, 10 µM, compound concentration 10 uM
# [3] = 24 h, 1 µM, compound concentration 1 uM
# [4] = 24 h, 10 µM, compound concentration 10 uM
# [5] = 48 h, 1 µM, compound concentration 1 uM
# [6] = 48 h, 10 µM, compound concentration 10 uM
structure (smiles),measurement,setting,value
Cc1[nH]nc2ccc(-c3cncc(OCC(N)Cc4c[nH]c5ccccc45)c3)cc12 (stereo not given),Population Apoptotic (%),[1],18.11% and 24.66%
same,Population Fragmented Nuclei (%),[1],16.11% and 10.36%
same,Population Healthy Nuclei (%),[1],41.28% and 56.76%
same,Population Hoechst High Intensity Objects (%),[1],0%
same,Population Membrane Permeable-Phenotype (%),[1],3.25% and 3.97%
same,Population Mitochondria Different-Phenotype (%),[1],17.07% and 15.08%
same,Population Mitotic Cells (%),[1],81.89% and 75.34%
same,Population Normal (%),[1],100%
same,Population Pyknosed Nuclei (%),[1],42.62% and 32.88%
same,Population Tubulin-Different-Phenotype (%),[1],23.58% and 29.37%
same,Total Cell Count,[1],298 and 222
same,Population Apoptotic (%),[2],73.46% and 80.82%
same,Population Fragmented Nuclei (%),[2],20.65% and 12.77%
same,Population Healthy Nuclei (%),[2],11.29% and 2.66%
same,Population Hoechst High Intensity Objects (%),[2],0% and 0.27%
same,Population Membrane Permeable-Phenotype (%),[2],2.86% and 10%
same,Population Mitochondria Different-Phenotype (%),[2],5.71% and 10%
same,Population Mitotic Cells (%),[2],26.54% and 19.18%
same,Population Normal (%),[2],100% and 99.73%
same,Population Pyknosed Nuclei (%),[2],68.06% and 84.57%
same,Population Tubulin-Different-Phenotype (%),[2],22.86% and 10%
same,Total Cell Count,[2],310 and 377
same,Population Apoptotic (%),[3],27.83% and 30.77%
same,Population Fragmented Nuclei (%),[3],13.42% and 3.92%
same,Population Healthy Nuclei (%),[3],47.99% and 64.22%
same,Population Hoechst High Intensity Objects (%),[3],0%
same,Population Membrane Permeable-Phenotype (%),[3],0.7% and 2.29%
same,Population Mitochondria Different-Phenotype (%),[3],10.49% and 14.5%
same,Population Mitotic Cells (%),[3],72.17% and 69.23%
same,Population Normal (%),[3],100%
same,Population Pyknosed Nuclei (%),[3],38.59% and 31.86%
same,Population Tubulin-Different-Phenotype (%),[3],18.88% and 22.14%
same,Total Cell Count,[3],298 and 204
same,Population Apoptotic (%),[4],65.94% and 93.38%
same,Population Fragmented Nuclei (%),[4],25.98% and 13.12%
same,Population Healthy Nuclei (%),[4],19.69% and 18.55%
same,Population Hoechst High Intensity Objects (%),[4],0%
same,Population Membrane Permeable-Phenotype (%),[4],10% and 14.63%
same,Population Mitochondria Different-Phenotype (%),[4],6% and 7.32%
same,Population Normal (%),[4],100%
same,Population Pyknosed Nuclei (%),[4],54.33% and 68.33%
same,Population Tubulin-Different-Phenotype (%),[4],24% and 48.78%
same,Total Cell Count,[4],254 and 221
same,Population Apoptotic (%),[5],32.98% and 38.18%
same,Population Fragmented Nuclei (%),[5],11.28% and 7.22%
same,Population Healthy Nuclei (%),[5],53.38% and 64.43%
same,Population Hoechst High Intensity Objects (%),[5],0%
same,Population Membrane Permeable-Phenotype (%),[5],0% and 3.2%
same,Population Mitochondria Different-Phenotype (%),[5],17.61% and 10.4%
same,Population Mitotic Cells (%),[5],67.02% and 61.82%
same,Population Normal (%),[5],100%
same,Population Pyknosed Nuclei (%),[5],35.34% and 28.35%
same,Population Tubulin-Different-Phenotype (%),[5],13.38% and 9.6%
same,Total Cell Count,[5],266 and 194
same,Population Apoptotic (%),[6],40.43% and 95.45%
same,Population Fragmented Nuclei (%),[6],31.02% and 56.65%
same,Population Healthy Nuclei (%),[6],47.22% and 30.64%
same,Population Hoechst High Intensity Objects (%),[6],0%
same,Population Membrane Permeable-Phenotype (%),[6],5.88% and 11.32%
same,Population Mitochondria Different-Phenotype (%),[6],31.37% and 37.74%
same,Population Normal (%),[6],100%
same,Population Pyknosed Nuclei (%),[6],21.76% and 12.72%
same,Population Tubulin-Different-Phenotype (%),[6],35.29% and 66.04%
same,Total Cell Count,[6],216 and 173
O=C(NCc1cccc(O)c1)Nc1nc(-c2ccncc2)cs1,Population Apoptotic (%),[1],12.12% and 27.78%
same,Population Healthy Nuclei (%),[1],41.38% and 76.34%
same,Population Hoechst High Intensity Objects (%),[1],0%
same,Population Membrane Permeable-Phenotype (%),[1],4.17% and 1.41%
same,Population Mitochondria Different-Phenotype (%),[1],6.94% and 9.15%
same,Population Mitotic Cells (%),[1],87.88% and 72.22%
same,Population Normal (%),[1],100%
same,Population Pyknosed Nuclei (%),[1],37.93% and 19.35%
same,Population Tubulin-Different-Phenotype (%),[1],8.33% and 6.34%
same,Total Cell Count,[1],174 and 186
same,Population Apoptotic (%),[2],9.52% and 18.18%
same,Population Fragmented Nuclei (%),[2],11.37% and 4.05%
same,Population Healthy Nuclei (%),[2],38.86% and 61.26%
same,Population Hoechst High Intensity Objects (%),[2],0%
same,Population Membrane Permeable-Phenotype (%),[2],7.32% and 2.21%
same,Population Mitochondria Different-Phenotype (%),[2],15.85% and 13.97%
same,Population Mitotic Cells (%),[2],90.48% and 81.82%
same,Population Normal (%),[2],100%
same,Population Pyknosed Nuclei (%),[2],49.76% and 34.68%
same,Population Tubulin-Different-Phenotype (%),[2],13.41% and 29.41%
same,Total Cell Count,[2],211 and 222
same,Population Apoptotic (%),[3],25.49% and 48.15%
same,Population Healthy Nuclei (%),[3],53.67% and 81.31%
same,Population Hoechst High Intensity Objects (%),[3],0%
same,Population Membrane Permeable-Phenotype (%),[3],3.16% and 0.62%
same,Population Mitochondria Different-Phenotype (%),[3],12.63% and 6.83%
same,Population Mitotic Cells (%),[3],74.51% and 51.85%
same,Population Normal (%),[3],100%
same,Population Pyknosed Nuclei (%),[3],28.81% and 13.64%
same,Population Tubulin-Different-Phenotype (%),[3],11.58% and 6.21%
same,Total Cell Count,[3],177 and 198
same,Population Apoptotic (%),[4],13.79% and 23.26%
same,Population Fragmented Nuclei (%),[4],8.5% and 3.62%
same,Population Healthy Nuclei (%),[4],48% and 76.92%
same,Population Hoechst High Intensity Objects (%),[4],0%
same,Population Membrane Permeable-Phenotype (%),[4],0% and 2.94%
same,Population Mitochondria Different-Phenotype (%),[4],7.29% and 8.82%
same,Population Mitotic Cells (%),[4],86.21% and 76.74%
same,Population Normal (%),[4],100%
same,Population Pyknosed Nuclei (%),[4],43.5% and 19.46%
same,Population Tubulin-Different-Phenotype (%),[4],17.71% and 29.41%
same,Total Cell Count,[4],200 and 221
same,Population Apoptotic (%),[5],55.56% and 38.46%
same,Population Fragmented Nuclei (%),[5],16.05% and 5.73%
same,Population Healthy Nuclei (%),[5],72.84% and 87.5%
same,Population Hoechst High Intensity Objects (%),[5],0%
same,Population Membrane Permeable-Phenotype (%),[5],0.85% and 0.6%
same,Population Mitotic Cells (%),[5],44.44% and 61.54%
same,Population Normal (%),[5],100%
same,Population Pyknosed Nuclei (%),[5],11.11% and 6.77%
same,Population Tubulin-Different-Phenotype (%),[5],3.39% and 6.55%
same,Total Cell Count,[5],162 and 192
same,Population Apoptotic (%),[6],16.67% and 18.42%
same,Population Healthy Nuclei (%),[6],74.44% and 81.61%
same,Population Hoechst High Intensity Objects (%),[6],0%
same,Population Membrane Permeable-Phenotype (%),[6],0.6% and 1.65%
same,Population Mitochondria Different-Phenotype (%),[6],12.05% and 3.3%
same,Population Mitotic Cells (%),[6],83.33% and 81.58%
same,Population Normal (%),[6],100%
same,Population Pyknosed Nuclei (%),[6],13.45% and 17.04%
same,Total Cell Count,[6],223
